This passage reports cytotoxicity results from ChEMBL document CHEMBL4513216, “Probing the Open Global Health Chemical Diversity Library for Multistage-Active Starting Points for Next-Generation Antimalarials” (ACS Infect Dis, 2020).

Structures are written as SMILES.

This data set can be described thus: Toxicity liver stage against HepG2, at 10uM. The class given is cell-based. Also on record: test concentration 10 uM, cell line HepG2-A16-CD81EGFP. The following applies: human, HepG2-A16-CD81EGFP cells; read-out: INHIBITION
The gist of the method: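 Uninfected HepG2-A16-CD81EGFP cells, 3 × 10^3 per well, 1536-well, plated on prespotted compound at 10 μM final, parasite-free screening media added to match infected plates; puromycin 10 μM positive, DMSO 0.5% negative; run in parallel with 48 h PbLuc assay at 37 °C, 5% CO2; viability by CellTiter-Glo luminescence, normalized to controls.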
Consider `CCn1cc(CN2CCCn3nc(CNC(=O)N(C)C)cc3C2)cn1`, for which the cytotoxicity at 10 µM was 6.99%. In the case of `CN(C)C1CCC2(CCN(Cc3nccn3C)CC2)c2ccccc21` (configuration not stated), the cytotoxicity at 10 µM stood at 5.64%.

For `CN(C)CCN1CC(C(=O)NCc2cn3cccnc3n2)CC1=O` (configuration not stated), the cytotoxicity at 10 µM was -4.29%.

Take `Cc1nccn1Cc1nnc(C2CCCN(Cc3ccncc3)C2)n1C` (configuration not stated): the cytotoxicity at 10 µM is -1.63%. Next, `COc1ccc(OC)c(CN(C)c2nc3c(cnn3C)c(=O)[nH]2)c1`: 59.5%; `CC(C(=O)NCc1ccc(N2CCCCC2)nc1)S(C)(=O)=O` (configuration not stated): -8.81%; `Cc1ccc(N2CC[C@@H]3O[C@@H](COCc4cccnc4)CC[C@@H]32)nn1`: 8.37%. For the molecule `Cc1nc(CCNC2CCN(Cc3ccccc3)C2)sc1C` (configuration not stated), the cytotoxicity at 10 µM worked out at 12.3%. Next, `Cc1cc(NC(=O)C2CCCN(C(=O)NCC(C)C)C2)ccn1` (configuration not stated): -10.5%; `COc1ccccc1C(=O)Nc1c(F)c(C(=O)NC2CCCC2)nn1C`: -10.8%.

In the case of `Cc1nn(C)c(N(C)C)c1CNCc1ccnc(N2CCOCC2)c1`, the cytotoxicity at 10 µM was -13%.

For `O=C(NCc1nncn1C1CC1)C1(c2ccc(F)cc2)CCOCC1`, the cytotoxicity at 10 µM was -10.4%. With `O=C(NCC1CC1)C1CN(c2ncccn2)Cc2ccnn2C1` (configuration not stated), the cytotoxicity at 10 µM was 0.705%. With `Cc1ccc2c(n1)N(Cc1cccnc1)CCN(Cc1cnn(C)c1)C2`, the cytotoxicity at 10 µM was found to be 9.12%. As for `CC(C)c1nc(C2CCCN2C(=O)c2nccnc2N)no1` (configuration not stated), the cytotoxicity at 10 µM is -1.96%. With `O=C(CCNC(=O)c1ccoc1)Nc1cc(F)ccc1F` the figure was -12.8%; with `O=c1cc(-c2ccncc2)nc(-c2ccc(CN3CC[C@H](O)C3)cc2)[nH]1`, 4.48%.

Regarding `COCCNC(=O)Cn1ccc2ccc(F)cc21`, the cytotoxicity at 10 µM worked out at 2.14%. Turning to `CC(=O)Nc1cc2c(cc1C)OCO2`, the cytotoxicity at 10 µM worked out at 10.5%. With `Cc1cc(N2CCc3c(ncn3C)C2)n2nc(C(F)(F)F)nc2n1` the figure was 4.11%; with `Cn1nc(Cn2ccnc2)c2c1CN(Cc1ccoc1)C2`, 0.319%.

In the case of `NCC(=O)N1CCCC(O)(CN2CCN(c3ccccc3)CC2)CC1` (configuration not stated), the cytotoxicity at 10 µM was -7.58%.

With `Cc1noc(C2CCN(Cc3cc(=O)n(C)c(=O)n3C)CC2)n1`, the cytotoxicity at 10 µM was -2.57%. Next, `Cn1cc(CCCNC(=O)NC2CCN(CC(F)(F)F)C2=O)cn1` (configuration not stated): 6.51%; `O=C(NC[C@H]1C[C@@H]2CCN1C[C@@H]2CN1CCOCC1)Nc1ccccc1`: 5.96%. As to `CCOC(=O)c1sc2ccsc2c1CNC(=O)C(C)OC` (configuration not stated), the cytotoxicity at 10 µM was -4.07%. On to `O=C(O)[C@@H]1CN(Cc2cc3c(cc2Cl)OCO3)C[C@H]1C1CC1`, for which the cytotoxicity at 10 µM is 0.0851%. For `CC(C)C(=O)NCCNC(=O)C12CCC(=O)N1c1cc(Cl)ccc1S2` (configuration not stated), the cytotoxicity at 10 µM stood at 15.3%. Take `CCNc1nc2cn(-c3ccc(Cl)cc3)c(=O)c-2c[nH]1`: the cytotoxicity at 10 µM was determined as 7.67%.

Turning to `CCS(=O)(=O)CC(=O)NC(C)c1ccccc1Oc1ccccc1` (configuration not stated), the cytotoxicity at 10 µM is -2.97%. With `CCS(=O)(=O)N(C)c1ccc(C(=O)N2CCCC(C)C2)cc1` (configuration not stated) the figure was -15.4%; with `CCOc1ccccc1NC(=O)NCC(C)(O)CCSC` (configuration not stated), -6.14%. For the molecule `O=c1[nH]c(CCN2CCCC2Cn2cccn2)nc2ccccc12` (configuration not stated), the cytotoxicity at 10 µM was -8.05%. `NC(=O)NCC1CCCCN1Cc1nc(-c2ccco2)no1` (configuration not stated): the cytotoxicity at 10 µM was -6.06%. In the case of `NC(=O)C1CCN(C(=O)NC2CCN(CC3CCCC3)C2)CC1` (configuration not stated), the cytotoxicity at 10 µM came out at 13%. In the case of `CN(C)CC1(O)CCN(C(=O)c2ccc(-n3cnnc3)cc2Cl)C1` (configuration not stated), the cytotoxicity at 10 µM is -5.06%. As to `CC(C)c1nc(CC(=O)N2CCN(C)CC2c2ccccc2)cs1` (configuration not stated), the cytotoxicity at 10 µM was -12.6%. Next, `O=C(N1CCOCC1)[C@@]12CCO[C@@H]1CCN(CC1CCCC1)C2`: -0.385%; `CC(C)n1ccnc1CN1CCOC(C)(C(=O)N2CCOCC2)C1` (configuration not stated): -8.58%; `FC(F)(F)c1cccc(OC2CCN(Cc3ncc[nH]3)CC2)c1`: -2.45%. As for `CC(C)c1noc(CN(Cc2ccccc2)C2CC2)n1`, the cytotoxicity at 10 µM was determined as 0.563%. With `CS(=O)(=O)N1CCCC12CCCN(C(=O)c1ccnnc1)C2` (configuration not stated) the figure was -143%.

For `O=C(NC[C@H]1OC[C@@H]2CCN(Cc3ccco3)C[C@@H]21)c1ccnnc1`, the cytotoxicity at 10 µM was -143%.

With `O=C(CN1CCN(C(=O)c2ccccc2)CC1)Nc1ccc(Br)cn1`, the cytotoxicity at 10 µM worked out at 14.1%.

In the case of `CC(C)C(Sc1cccs1)C(=O)NCc1cccnc1` (configuration not stated), the cytotoxicity at 10 µM is -5.15%.

`CC(Cn1cccn1)C(=O)N1CCCN(Cc2cscn2)CC1` (configuration not stated): the cytotoxicity at 10 µM is -13.2%. Next, `O=C(NCCNC(=O)c1scnc1Cl)c1ccoc1`: -7.91%; `Cc1cnn(CC(=O)N(CC2CN(C)CCO2)c2nccs2)c1` (configuration not stated): 1.79%. Next, `Cn1cc(CNc2nc3cc(Cl)ccc3n2C)cn1`: 16.8%. Next, `CC1CS(=O)(=O)CCN1Cc1ccccc1OCC(F)(F)F` (configuration not stated): -4.86%; `CCN(CC)Cc1cc(=O)n2c(n1)CN(C(=O)c1ccc[nH]1)CCC2`: -112%. On to `Oc1cc(CCC2CCCCN2)cc(-c2cccnc2)c1` (configuration not stated), for which the cytotoxicity at 10 µM stood at 4.11%. Consider `COc1cc(F)c(CN2CCN(CC(C)C)C(=O)C2C)cc1OC` (configuration not stated), for which the cytotoxicity at 10 µM was found to be 1.63%. For the molecule `Cc1ccc(CN2CCc3nc(C(C)C)nc(O)c3CC2)s1`, the cytotoxicity at 10 µM turned out to be 0.913%.

Take `CCc1nn(C)c(Cl)c1CN1CCCC2(CC1)CN(C)C(=O)O2` (configuration not stated): the cytotoxicity at 10 µM came out at 5.63%. With `COc1ccc(-c2nc(CSC3CCCCNC3=O)co2)cc1` (configuration not stated) the figure was 20.9%; with `CC(=O)NCC(=O)N1Cc2cc(C#N)ccc2C1c1cnco1` (configuration not stated), 1.06%. Turning to `Cc1nn(C)c2nc(N3CCNC(=O)C3C(C)C)sc12` (configuration not stated), the cytotoxicity at 10 µM is -10%. On to `Cc1cnc(C(=O)N(CCN(C)C)Cc2ccc(Cl)cc2)cn1`, for which the cytotoxicity at 10 µM came to 1.58%.

For the molecule `Cn1nc(C2CCCN(Cc3ccc(F)cc3)C2)c2nccnc21` (configuration not stated), the cytotoxicity at 10 µM was -24.8%. Turning to `O=C(NC1CCS(=O)(=O)C1)c1ccccc1SCc1cscn1` (configuration not stated), the cytotoxicity at 10 µM is -1.53%.

As to `O=C(Nc1ccc(-c2csnn2)cc1)N1CCCC1`, the cytotoxicity at 10 µM was -3.8%.

Regarding `CSc1nc2ccsc2c(=O)n1CC(=O)N(C)C1CCCCC1`, the cytotoxicity at 10 µM stood at 0.773%. Next, `Cc1ccnn1CCC(=O)N(Cc1ccsc1)CC(C)C`: -57.4%. With `O=c1c2ccccc2nc2n1C(CSc1cccc(C(F)(F)F)c1)CN2` (configuration not stated) the figure was 12.9%; with `N#CCCCn1cnc2c(F)cc(Br)cc2c1=O`, 4.29%. Next, `CN(C)C[C@H]1CC[C@@H](Cc2ccc3c(cnn3C)c2)O1`: -1.07%. Take `Nc1cnn(CC(=O)N2CCCCC2)c1`: the cytotoxicity at 10 µM was -3.15%. As to `Cc1cccc(CNc2cc(C3CCCNC3)ccn2)n1` (configuration not stated), the cytotoxicity at 10 µM is 3.81%.

For the molecule `CCS(=O)(=O)N1CCC2(CC1)CN(C(=O)N(C)C)Cc1ccccc12`, the cytotoxicity at 10 µM was determined as 2.67%.

`NC(=O)COc1cccc(CN2CCCC2c2ccc[nH]2)c1` (configuration not stated): the cytotoxicity at 10 µM was 8.58%. As to `Cc1cc(=O)n(CCNS(=O)(=O)c2ccc(F)c(Cl)c2)cn1`, the cytotoxicity at 10 µM was determined as 1.18%. Next, `CCn1cnnc1CNC(=O)N1CCCCCC1`: -7.36%; `Cc1nc(-c2cccc(N3CCC(NC4CCOCC4)CC3)c2)cs1`: -10.1%. Turning to `CCOc1cccc(CN(Cc2cnn(C)c2)CC(C)C)c1O`, the cytotoxicity at 10 µM is -7%.

Take `CN(Cc1ccccc1)C(=O)CCNc1ncccc1C#N`: the cytotoxicity at 10 µM turned out to be 4.55%. As for `COc1ccc(C(=O)N2CCO[C@H]3[C@@H](OCC4CC4)CC[C@@H]32)cc1F`, the cytotoxicity at 10 µM came to 19.1%. Next, `COCc1cc(O)nc(C2CCCN(Cc3ccc(F)cc3)C2)n1` (configuration not stated): -9.88%. `CC(C)[C@@H]1CN(C(=O)CCn2ccccc2=O)C[C@H]1NS(C)(=O)=O`: the cytotoxicity at 10 µM turned out to be 6.2%. With `CS(=O)(=O)C1CCN(S(=O)(=O)Cc2cccc(F)c2)CC1` the figure was -19.1%; with `Cn1cc(CN2CCS(=O)(=O)C(C)(C)C2)cn1`, 0.512%; with `N#CCCNC(=O)c1ccn(-c2ccc3ccccn23)n1`, 3.82%.

Turning to `C1CN(CC2CCOCC2)Cc2c(CN3CCOCC3)nnn2C1`, the cytotoxicity at 10 µM is -143%. `O=C(Nc1nncs1)N1CCCN(C2CCCCC2)CC1`: the cytotoxicity at 10 µM worked out at 1.48%. Next, `CCN(CC)CC1CN(Cc2c(C)noc2C)Cc2nccn2C1` (configuration not stated): 2.37%; `Clc1cccc(CNC2CCN(CCc3ccncc3)CC2)c1`: -5.62%. Next, `COc1ccc(-c2ccncc2)cc1CNC1CCCC1`: -47.7%. As for `CC(C)c1noc(C2CCN(C(=O)C3CCCO3)CC2)n1` (configuration not stated), the cytotoxicity at 10 µM is 8.35%. As for `Cc1nc(CN)cc(N2CCC(O)(c3ccc(Cl)cc3)CC2)n1`, the cytotoxicity at 10 µM is -8.13%. Consider `CNC(=O)[C@@H](c1ccccc1OC)N1CCC[C@H]1C(=O)N1CC[C@@H](O)C1`, for which the cytotoxicity at 10 µM was -2.71%. On to `CN(CCC(O)c1ccccc1)c1cc(C2CC2)ncn1` (configuration not stated), for which the cytotoxicity at 10 µM was -141%. `Cc1nccn1C1CCCN(C(=O)c2cccc(Cn3ccnc3)c2)C1` (configuration not stated): the cytotoxicity at 10 µM is -24.6%.

Regarding `Cc1cc(C2CCCN2C(=O)CN2CCc3ccccc32)on1` (configuration not stated), the cytotoxicity at 10 µM amounted to 2.74%. With `O=S(=O)(NCc1ccccc1Cn1cncn1)C1CCCC1` the figure was 0.674%; with `CC(C)CO[C@H]1CN(S(=O)(=O)c2cn(C)cn2)[C@@H]2CCCO[C@H]12`, -148%; with `CC1CN(C)CCN1C(=O)c1cccn1Cc1cccs1` (configuration not stated), -14.1%. Next, `COc1ccccc1C(=O)C1CCCN(c2cc(C#N)ccn2)C1` (configuration not stated): 7.56%.
